Laboratory results from ChEMBL document CHEMBL1938319, “Design, synthesis, and in vitro antiproliferative activity of novel Dasatinib derivatives” (Bioorg Med Chem Lett, 2012).

Legend:
[1] = system: U-937; assay: Growth inhibition of human U937 cells at 10 uM after 72 hrs by WST-8 reagent based MTT assay; format: functional; conditions: U-937, 72 h, read-out: GI
How it was run: (§1)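 Single-concentration screen at 10 μM on K562 or U937 cells in RPMI1640 with 10% FBS, 5.0 × 10³ cells/well, settled 4 h, then 72 h exposure at 37 °C, 5% CO₂. WST-8/1-methoxyphenazinium reagent added for 1.5 h. A450 read with 650 nm correction. Growth given as % absorbance relative to vehicle control, averaged over three independent experiments.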

[2] = system: U-937; assay: Cytotoxicity against human U937 cells after 72 hrs by WST-8 reagent based MTT assay; format: functional, cell-based; conditions: U-937, 72 h
How it was run: (§2)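 K562 or U937 cells in RPMI1640 with 10% FBS, 5.0 × 10³ cells/well, settled 4 h at 37 °C, 5% CO₂. Exposed to compound for 72 h. Medium removed, then WST-8 reagent (5 mM WST-8, 0.2 mM 1-methoxyphenazinium salt, 150 mM NaCl) added for 1.5 h at 37 °C. Absorbance read at 450 nm, corrected at 650 nm, as % of vehicle control. IC50 from concentration–response curve fitting. Three independent experiments averaged.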

[3] = system: K562; assay: Growth inhibition of human K562 cells at 10 uM after 72 hrs by WST-8 reagent based MTT assay; format: functional; conditions: K562, 72 h, read-out: GI; how it was run: as §1
[4] = system: K562; assay: Cytotoxicity against human K562 cells after 72 hrs by WST-8 reagent based MTT assay; format: functional, cell-based; conditions: K562, 72 h; how it was run: as §2

SMILES	inhibition of growth at 10 µM [1]	IC50 [2]	inhibition of growth at 10 µM [3]	IC50 [4]
Cc1nc(Nc2ccc3sc(C(=O)Nc4c(C)cccc4Cl)cc3c2)cc(N2CCN(CCO)CC2)n1	37.1%	13.7 µM	27.8%	21.9 µM
COc1cc2c(Nc3ccc4sc(C(=O)Nc5c(C)cccc5Cl)cc4c3)ncnc2cc1OCCCN1CCN(C)CC1	76%	3.48 µM	51.2%	9.88 µM
CCN1CCN(c2cc(Nc3ccc4sc(C(=O)Nc5c(C)cccc5Cl)cc4c3)nc(C)n2)CC1	46.5%	13.1 µM	33.9%	16.9 µM
COc1cc2c(Nc3ccc4sc(C(=O)Nc5c(C)cccc5Cl)cc4c3)ncnc2cc1OCCCN1CCCCC1	75.7%	4.34 µM	71.8%	4.01 µM
COc1cc2c(Nc3ccc4sc(C(=O)Nc5c(C)cccc5Cl)cc4c3)ncnc2cc1OCCCN1CCOCC1	56.2%	9.09 µM	9.99%	
COc1cc2c(Nc3ccc4sc(C(=O)Nc5c(C)cccc5Cl)cc4c3)ncnc2cc1OCCCN1CCCCC1C (stereo not drawn)	80.2%	3.45 µM	84.2%	2.15 µM
CCN(CC)CCCOc1cc2ncnc(Nc3ccc4sc(C(=O)Nc5c(C)cccc5Cl)cc4c3)c2cc1OC	78%	4.01 µM	72.5%	3.55 µM
Cc1nc(Nc2ccc3sc(C(=O)Nc4c(C)cccc4Cl)cc3c2)cc(N2CCOCC2)n1	8.37%		13.9%	
CCN(CCO)CCCOc1cc2ncnc(Nc3ccc4sc(C(=O)Nc5c(C)cccc5Cl)cc4c3)c2cc1OC	76.9%	4.25 µM	59.8%	8.97 µM
Cc1nc(Nc2ccc3sc(C(=O)Nc4c(C)cccc4Cl)cc3c2)cc(N2CCN(C)CC2)n1	40.6%	15 µM	32.4%	17 µM
Cc1nc(Nc2ccc3sc(C(=O)Nc4c(C)cccc4Cl)cc3c2)cc(N2CCCCC2)n1	20.6%	20 µM	8.78%	
Cc1nc(Nc2ccc3sc(C(=O)Nc4c(C)cccc4Cl)cc3c2)cc(N2CCC(C)CC2)n1	24.6%	20.6 µM	20.5%	22.2 µM
Cc1nc(Nc2ncc(C(=O)Nc3c(C)cccc3Cl)s2)cc(N2CCN(CCO)CC2)n1 [DASATINIB]	37.2%	13.6 µM	37.4%	12.8 µM
